Results published in ChEMBL document CHEMBL1157537 (J Med Chem, 2008).
Activity calls are given as the source filed them. No cut-off for these calls is given here.

How the values were obtained:
[1] = organism: Rattus norvegicus; test: Progestational activity in estrone-treated ovariectomized rat assessed as inhibition of medroxyprogesterone acetate-induced effect on uterine epithelial cell height; format: functional, organism-based
Summary of the method: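 Antagonist mode of the estrone-treated ovariectomized rat multi-endpoint model: compound was combined with MPA plus estrone, with vehicle and estrone-only groups. Endpoints were uterine epithelial cell height, vaginal epithelial thickness and mammary alveolar bud proliferation.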

[2] = biological target: T1, Progesterone receptor (Homo sapiens) (UniProt P06401); test: Agonist activity at human progesterone receptor relative to progesterone; format: functional
T1 sequence (whole entry): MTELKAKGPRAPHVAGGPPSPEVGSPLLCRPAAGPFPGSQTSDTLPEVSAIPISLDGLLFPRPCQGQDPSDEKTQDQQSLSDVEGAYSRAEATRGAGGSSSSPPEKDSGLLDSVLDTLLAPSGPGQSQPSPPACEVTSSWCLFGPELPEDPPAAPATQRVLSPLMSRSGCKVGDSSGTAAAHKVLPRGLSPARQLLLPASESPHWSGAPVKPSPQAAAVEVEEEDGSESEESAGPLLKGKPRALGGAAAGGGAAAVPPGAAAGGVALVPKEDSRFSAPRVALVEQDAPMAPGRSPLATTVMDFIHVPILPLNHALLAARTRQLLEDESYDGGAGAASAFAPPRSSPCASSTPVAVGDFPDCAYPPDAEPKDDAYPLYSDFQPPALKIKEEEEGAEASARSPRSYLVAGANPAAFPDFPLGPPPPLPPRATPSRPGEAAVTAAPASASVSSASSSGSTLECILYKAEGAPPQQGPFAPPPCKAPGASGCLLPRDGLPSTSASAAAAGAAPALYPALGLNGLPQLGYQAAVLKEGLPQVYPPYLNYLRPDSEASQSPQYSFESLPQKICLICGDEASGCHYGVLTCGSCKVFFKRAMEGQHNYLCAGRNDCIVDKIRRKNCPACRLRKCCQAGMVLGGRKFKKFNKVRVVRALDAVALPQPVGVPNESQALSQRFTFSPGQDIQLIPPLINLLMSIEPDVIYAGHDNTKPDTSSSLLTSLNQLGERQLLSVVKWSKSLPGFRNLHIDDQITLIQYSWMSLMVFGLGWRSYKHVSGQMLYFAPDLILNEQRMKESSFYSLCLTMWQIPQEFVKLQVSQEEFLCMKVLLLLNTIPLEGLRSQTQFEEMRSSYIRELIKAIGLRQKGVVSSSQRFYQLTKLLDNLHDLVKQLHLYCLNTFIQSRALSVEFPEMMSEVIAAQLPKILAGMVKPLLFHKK

[3] = biological target: T2, Progesterone receptor (Homo sapiens, UniProt P06401); test: Agonist activity at human progesterone receptor in human T47D cells assessed as alkaline phosphatase activity; format: functional, cell-based
T2 sequence (P06401 whole entry): T1 sequence (whole entry)

[4] = biological target: T1, Progesterone receptor (Homo sapiens); test: Agonist activity at human progesterone receptor in human T47D cells assessed as alkaline phosphatase activity relative to progesterone; format: functional, cell-based
[5] = biological target: T2, Progesterone receptor; test: Binding affinity at human progesterone receptor
[6] = biological target: T2, Progesterone receptor; test: Agonist activity at human progesterone receptor; format: functional
[7] = organism: Rattus norvegicus; test: Progestational activity in estrone-treated ovariectomized rat assessed as effect on uterine epithelial cell height; format: functional, organism-based
Summary of the method: (§1)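 Ovariectomized rats were treated with estrone, alone or combined with test progestin, and compared with vehicle and estrone-only groups. Endpoints were uterine epithelial cell height, vaginal epithelial thickness and mammary alveolar bud proliferation.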

[8] = organism: Rattus norvegicus; test: Progestational activity in estrone-treated ovariectomized rat assessed as effect on vaginal epithelial thickness; format: functional, organism-based; summary of the method: as §1
[9] = organism: Rattus norvegicus; test: Progestational activity in estrone-treated ovariectomized rat assessed as reduction of breast alveolar bud proliferation; format: functional, organism-based; summary of the method: as §1
[10] = biological target: T3, Androgen receptor (Homo sapiens, UniProt P10275); test: Agonist activity at human androgen receptor; format: functional
T3 sequence (P10275 whole entry): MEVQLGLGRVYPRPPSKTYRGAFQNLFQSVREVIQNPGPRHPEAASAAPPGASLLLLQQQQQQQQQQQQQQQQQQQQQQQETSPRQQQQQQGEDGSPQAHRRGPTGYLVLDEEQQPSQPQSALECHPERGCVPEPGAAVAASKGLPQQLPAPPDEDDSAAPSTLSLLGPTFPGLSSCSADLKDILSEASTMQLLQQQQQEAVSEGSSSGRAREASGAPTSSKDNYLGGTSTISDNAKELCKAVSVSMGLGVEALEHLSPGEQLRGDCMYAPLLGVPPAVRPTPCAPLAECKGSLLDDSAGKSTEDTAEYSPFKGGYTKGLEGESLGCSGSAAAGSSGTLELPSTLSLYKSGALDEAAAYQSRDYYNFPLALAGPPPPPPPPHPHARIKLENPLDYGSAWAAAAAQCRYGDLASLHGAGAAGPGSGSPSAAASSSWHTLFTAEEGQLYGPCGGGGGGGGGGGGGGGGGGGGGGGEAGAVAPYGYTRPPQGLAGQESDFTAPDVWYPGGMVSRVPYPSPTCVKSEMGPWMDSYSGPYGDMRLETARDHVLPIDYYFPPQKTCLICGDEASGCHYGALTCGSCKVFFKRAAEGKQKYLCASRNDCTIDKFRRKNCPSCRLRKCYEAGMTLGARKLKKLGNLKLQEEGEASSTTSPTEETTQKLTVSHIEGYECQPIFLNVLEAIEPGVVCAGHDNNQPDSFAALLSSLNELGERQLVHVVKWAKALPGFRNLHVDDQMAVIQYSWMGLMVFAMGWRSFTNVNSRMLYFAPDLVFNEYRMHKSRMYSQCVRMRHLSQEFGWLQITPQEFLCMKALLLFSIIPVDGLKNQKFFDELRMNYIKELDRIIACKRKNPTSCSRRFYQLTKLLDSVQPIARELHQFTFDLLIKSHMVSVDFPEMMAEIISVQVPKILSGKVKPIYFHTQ

[11] = biological target: T4, Glucocorticoid receptor (Homo sapiens, UniProt P04150); test: Antagonist activity at human glucocorticoid receptor; format: functional
T4 sequence (P04150 whole entry): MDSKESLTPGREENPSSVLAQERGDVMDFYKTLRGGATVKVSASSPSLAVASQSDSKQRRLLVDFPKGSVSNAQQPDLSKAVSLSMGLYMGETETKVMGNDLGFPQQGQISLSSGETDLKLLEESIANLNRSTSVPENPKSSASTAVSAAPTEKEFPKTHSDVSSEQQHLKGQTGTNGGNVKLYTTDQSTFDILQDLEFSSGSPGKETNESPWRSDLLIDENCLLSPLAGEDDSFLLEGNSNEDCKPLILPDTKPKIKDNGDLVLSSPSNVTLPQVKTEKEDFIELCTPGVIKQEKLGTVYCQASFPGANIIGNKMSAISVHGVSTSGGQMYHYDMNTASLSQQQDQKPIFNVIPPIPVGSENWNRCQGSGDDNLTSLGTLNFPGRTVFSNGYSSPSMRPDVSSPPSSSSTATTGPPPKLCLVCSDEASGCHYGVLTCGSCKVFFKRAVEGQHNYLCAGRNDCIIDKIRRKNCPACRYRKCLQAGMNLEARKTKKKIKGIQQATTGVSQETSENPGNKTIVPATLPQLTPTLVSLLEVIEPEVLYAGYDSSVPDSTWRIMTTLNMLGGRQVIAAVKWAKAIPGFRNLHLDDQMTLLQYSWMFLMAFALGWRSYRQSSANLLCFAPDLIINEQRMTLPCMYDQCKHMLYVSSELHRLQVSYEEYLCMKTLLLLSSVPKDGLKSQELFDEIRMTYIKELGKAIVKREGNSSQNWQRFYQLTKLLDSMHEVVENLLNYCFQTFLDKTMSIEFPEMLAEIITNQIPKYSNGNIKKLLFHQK

[12] = biological target: T5, Mineralocorticoid receptor (Homo sapiens, UniProt P08235); test: Antagonist activity at human mineralocorticoid receptor; format: functional
T5 sequence (P08235 whole entry): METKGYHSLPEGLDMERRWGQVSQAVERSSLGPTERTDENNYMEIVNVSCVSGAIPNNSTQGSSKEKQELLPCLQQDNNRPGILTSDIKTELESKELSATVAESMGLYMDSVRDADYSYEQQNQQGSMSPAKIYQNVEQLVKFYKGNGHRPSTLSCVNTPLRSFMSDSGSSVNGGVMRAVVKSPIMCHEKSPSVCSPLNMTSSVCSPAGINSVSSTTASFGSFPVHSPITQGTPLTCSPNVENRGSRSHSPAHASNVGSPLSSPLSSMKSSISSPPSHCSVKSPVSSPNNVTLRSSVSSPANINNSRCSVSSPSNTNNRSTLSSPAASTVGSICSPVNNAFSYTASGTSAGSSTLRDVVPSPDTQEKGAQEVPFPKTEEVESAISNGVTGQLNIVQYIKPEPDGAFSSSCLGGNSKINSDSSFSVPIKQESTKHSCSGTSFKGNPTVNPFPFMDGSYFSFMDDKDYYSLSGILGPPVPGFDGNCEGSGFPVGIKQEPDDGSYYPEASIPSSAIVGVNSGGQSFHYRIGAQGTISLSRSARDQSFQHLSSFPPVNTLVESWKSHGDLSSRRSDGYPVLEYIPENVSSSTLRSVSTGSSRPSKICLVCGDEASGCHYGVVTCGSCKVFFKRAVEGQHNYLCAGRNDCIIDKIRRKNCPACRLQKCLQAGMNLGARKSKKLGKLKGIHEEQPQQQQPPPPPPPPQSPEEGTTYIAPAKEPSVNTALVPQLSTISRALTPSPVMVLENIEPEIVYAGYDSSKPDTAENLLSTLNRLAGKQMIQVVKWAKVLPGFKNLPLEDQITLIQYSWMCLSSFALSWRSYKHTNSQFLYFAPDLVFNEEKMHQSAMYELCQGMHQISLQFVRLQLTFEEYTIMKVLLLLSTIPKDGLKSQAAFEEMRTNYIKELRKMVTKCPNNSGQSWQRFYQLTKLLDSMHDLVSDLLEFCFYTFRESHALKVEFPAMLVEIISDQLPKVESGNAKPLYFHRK

Compound	Efficacy [2] [%]	EC50 [3] [nM]	Efficacy [4] [%]	EC50 [6] [nM]	further results
C[C@@H]1C[C@@H]2C(=C3CCC(=O)C=C31)[C@@H](c1ccc(N(C)C)cc1)C[C@@]1(C)[C@H]2CC[C@@]12CCCO2					Activity [1]: Active
CC1=CC(C)(C)Nc2ccc3c(c21)[C@H]([C@H]1CCC[C@@]2(C)O[C@@H]12)Oc1c(F)cc(F)cc1-3	177	2.8	59	0.4	Ki [5]: 1.2 nM
CC1=C[C@@H]([C@@H]2Oc3c(F)cc(F)cc3-c3ccc4c(c32)C(C)=CC(C)(C)N4)CCC1 (stereo in doubt; (+)-5d)	11				
CC1=C[C@@H]([C@@H]2Oc3c(F)cc(F)cc3-c3ccc4c(c32)C(C)=CC(C)(C)N4)CCC1 (racemic)	162				
CC1=CC(C)(C)Nc2ccc3c(c21)[C@H]([C@H]1CCCC(C)=C1C)Oc1c(F)cc(F)cc1-3 (racemic)	97	96	66	10.7	
CC1=CC(C)(C)Nc2ccc3c(c21)[C@H]([C@@H]1C=CCCC1)Oc1c(F)cc(F)cc1-3 (racemic)	171	27	66	3.4	Ki [5]: 4.8 nM
CC(=O)O[C@]1(C(C)=O)CC[C@H]2[C@@H]3C[C@H](C)C4=CC(=O)CC[C@]4(C)[C@H]3CC[C@@]21C	98		98		Activity [7]: Active; Activity [8]: Active; Activity [9]: Active
CC1=C[C@@H]([C@@H]2Oc3c(F)cc(F)cc3-c3ccc4c(c32)C(C)=CC(C)(C)N4)CCC1 (stereo in doubt; (-)-5c)					EC50 [10]: 1800 nM; IC50 [11]: 34 nM; IC50 [12]: 1350 nM
CC1=C[C@H]([C@@H]2Oc3c(F)cc(F)cc3-c3ccc4c(c32)C(C)=CC(C)(C)N4)CCC1 (racemic)	100		63		
